Many of the other results were omitted from the sample, so hits are more common in it than they were.
Insulin prom act: TRM-6 insulin promoter activation; actives 0.81% (n = 130,000); activation, % at 2 µM; AID 1296; TRM-6 cells (human fetal islet line), insulin promoter eGFP reporter, imaging; plate-scaled: unstimulated 0, stimulated control 100;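 active means activation at 2 µM above a set limit, confirmed on inspection of the cell images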;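 further: share of cells whose green reporter signal exceeds an intensity cutoff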
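Assay system: TRM-6 human fetal islet cells, insulin promoter–eGFP reporter; Also added: 0.75 µM tamoxifen as reporter inducer; Schedule: 15 h tamoxifen pre-treatment, 48 h compound treatment at 37 °C; Signal: fixed-cell fluorescence microscopy, eGFP plus Hoechst; Read-out: percent activation from GFP-positive cell fraction; Control set: stimulated and unstimulated wells.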
Numbers without * were called inactive.

SMILES	Insulin prom act
Clc1ccc(CSc2nnc(/C=C/c3ccccc3)o2)cc1	0
CCOc1cc(S(=O)(=O)NC2CCCCCC2)ccc1F	420*
C=CCN1C(=O)NC2(O)C(=O)c3ccccc3C12O (stereo unspecified)	-8
COc1cccc2c1C(=O)c1c(O)c3c(c(O)c1C2=O)C[C@@](O)(C(=O)CO)C[C@@H]3O[C@H]1C[C@H](N)[C@H](O)[C@H](C)O1	354*
CN1C(=O)CC(C(=O)O)SC1=Nc1ccc(F)cc1 (stereo unspecified)	425*
O=C(O)CC(NC(=O)c1ccc2c(c1)OCO2)c1cccc([N+](=O)[O-])c1 (stereo unspecified)	464*
Cc1nn(Cc2c(Cl)cccc2Cl)c(C)c1NC(=O)Cn1nc([N+](=O)[O-])c(Cl)c1C	-7
CCOC(=O)c1sc(NC(=O)c2ccccc2F)c(C(N)=O)c1C	-79
O=C(C1CCC(Cn2c(=S)[nH]c3ccccc3c2=O)CC1)N1CCN(c2ccccn2)CC1 (stereo unspecified)	0
COc1ccc(CCNC(=O)c2cc(S(=O)(=O)N3CCC4(CC3)OCCO4)ccc2F)cc1OC	0
CCOc1ccc2ccccc2c1/C=N/NC(=O)CC1(C)OCCCO1	0
COc1ccc(C(C)NC(=O)Cc2ccc(Br)cc2)cc1 (stereo unspecified)	4
CC(C)n1cc(/C=C2/NC(=O)NC2=O)c2ccccc21	-5
Cc1cc(NC(=O)c2ccc(NC(=O)CC(C)C)cc2)no1	523*
CC(c1ccco1)N(C(=O)c1ccc(C#N)cc1)c1ccccn1 (stereo unspecified)	-7
Oc1ccc(/C=N/N(Cc2ccccc2)c2ccccc2)c(O)c1O	8
O=S(=O)(Nc1cccc(CCc2ccccn2)c1)c1ccc2ccccc2c1	7
Cc1cc(NC(=O)C(C)Oc2ccc(Cl)cc2Cl)n(-c2ccccc2)n1 (stereo unspecified)	133
Cc1cccc(-c2cc(C(=O)Nc3ccc4c(c3)OCCO4)c3ccccc3n2)c1	-3
COc1ccc(NC(C)C(=O)Nc2ccc(C(C)(C)C)cc2)cc1Cl (stereo unspecified)	0
CCc1cccc(NC(=O)C2CCCC2)c1	-5
O=C(CN1C(=O)NC2(CCCCC2)C1=O)Nc1ccccc1Cl	0
Cc1ccc(N2CCN(C(=O)c3ccccc3NC(=O)c3ccccc3C(=O)O)CC2)cc1	0
C=CCS/C(=N\n1cnc2ccccc2c1=O)N(CC)CC	3
O=C(Nc1ccc2c(c1)CCC2)C1CCN(c2ncccn2)CC1	-9
SMILES	Insulin prom act
O=[N+]([O-])c1ccc(-c2ccc(/C=N/Nc3nc(N4CCCCC4)nc(N4CCCCC4)n3)o2)cc1	614*
Cc1ccc(CNC(=O)c2ccc(N3CCc4ccccc43)c([N+](=O)[O-])c2)cc1	-9
C=CCNC(=O)CN(c1cccc(Br)c1)S(C)(=O)=O	3
CCCCCCC(=O)Cc1cc(OC)c(OC)cc1C=C(C(=O)OCC)C(=O)OCC	5
NC(=O)[C@@H]1CCCCNc2c(I)cc([N+](=O)[O-])cc2C(=O)N[C@@H](CCC(=O)O)C(=O)N[C@@H](CO)C(=O)N1	-60
Cc1nc2c(C(=O)NCCC(C)C)c[nH]n2c(=O)c1Cc1ccccc1F	0
CCN1CCN(Cc2c(C)[nH]c3ccc(C(=O)OC)cc3c2=O)CC1	381
Cc1ccc2nc(/C(C#N)=C\c3ccc(Oc4ccc([N+](=O)[O-])cn4)cc3)[nH]c2c1	-4
C=CCn1c(CCNC(=O)c2cccs2)nnc1SCC(=O)Nc1cccc(C(C)=O)c1	219
CS(=O)(=O)N(CC(=O)NCc1ccco1)c1ccccc1Cl	-7
CCCN1C=CC(=C/C=C(\C#N)C(=O)OCC)C=C1	141*
CC(C)(C)c1cc(=O)n2c(C#N)c(C#N)nc2[nH]1	9
COC(=O)C1=C(C)N(CCCC(=O)O)C(=O)NC1c1cccs1 (stereo unspecified)	295*
O=C(NCC1CCCO1)c1ccc(CNS(=O)(=O)c2ccc(F)c(Cl)c2)cc1 (stereo unspecified)	0
COc1ccc(OC)c(S(=O)(=O)N2CCN(c3ccccn3)CC2)c1	-74
Cc1ccc(C)c(NC(=O)c2ccc[n+](Cc3ccc([N+](=O)[O-])cc3)c2)c1	233*
COc1cccc(NC(=O)CNC(=O)c2ccc(F)cc2)c1	-75
CCC(C)(C)NC(=O)C(c1ccccc1)N(Cc1cccs1)C(=O)Cn1nnc2ccccc21 (stereo unspecified)	-5
CSc1ccc(C(=O)C2CCCN(C(=O)c3cccc(N4CCOCC4)c3)C2)cc1 (stereo unspecified)	0
Fc1ccc(/C=N/Nc2ncnc3nc[nH]c23)cc1F	-60
C=CCNC(=O)CC1C(=O)NCCN1Cc1c(F)cccc1Cl (stereo unspecified)	4
Cc1ccc(-n2[nH]c(C)c(C=Nc3ccc(Br)cn3)c2=O)cc1	119
Cn1cc(Cl)c(C(=O)NNC(=S)NC2CCCCC2)n1	492*
COc1cc(C)c(-c2[nH]ncc2-c2csc(C)n2)c(O)c1	0
O=C1c2ccc(Br)cc2C(=O)N1c1ccc(Cc2ccncc2)cc1	7
Cc1cccc(N2CCN(C(=O)C3CCN(S(=O)(=O)c4c(C)noc4C)CC3)CC2C)c1 (stereo unspecified)	107
Cc1[nH]c2ccc(-c3n[nH]c(=S)n3-c3ccccc3)cc2c1C	-9
O=C(O)c1ccc(CS(=O)c2cccc(C(F)(F)F)c2)o1 (stereo unspecified)	40
COc1ccc(C2Nc3ccccc3C(=O)N2Cc2ccco2)cc1COc1ccc(NC(C)=O)cc1 (stereo unspecified)	9
